Data: ChEMBL document CHEMBL6127097, “Structure-Guided Discovery of cis-Hexahydro-pyrido-oxazinones as Reversible, Drug-like Monoacylglycerol Lipase Inhibitors” (J Med Chem, 2024)
The source made the active and inactive calls. No cut-off for these calls is given here.

Tests used:
[1] = Clearance in mouse microsomes; format: ADME, Microsome
[2] = Bioavailability in Wistar rat at 10 mg/kg, ip measured upto 24 hrs by LC-MS/MS analysis; format: ADME, organism-based; conditions: in vivo
[3] = Average drug concentration in mouse plasma at 3 mg/kg, ip measured after 4 hrs; format: ADME, organism-based; conditions: in vivo
How it was run: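 Mice received 3, 10 or 30 mg/kg i.p. The compound was dissolved in DMSO/Tween 80 (1:1) and diluted with 8 parts saline (NaCl/DMSO/TW80 80/10/10). Plasma was taken 4 h after injection and average concentrations reported.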

[4] = Clearance in rat hepatocytes assessed per 10 million cells; format: ADME, cell-based, Hepatocyte
[5] = molecular target: T1, Monoacylglycerol lipase ABHD6 (Mus musculus) (UniProt Q8R2Y0); experiment: Inhibition of ABHD6 in mouse brain lysates at 10 uM by ABPP assay; format: subcellular
T1 sequence (whole entry): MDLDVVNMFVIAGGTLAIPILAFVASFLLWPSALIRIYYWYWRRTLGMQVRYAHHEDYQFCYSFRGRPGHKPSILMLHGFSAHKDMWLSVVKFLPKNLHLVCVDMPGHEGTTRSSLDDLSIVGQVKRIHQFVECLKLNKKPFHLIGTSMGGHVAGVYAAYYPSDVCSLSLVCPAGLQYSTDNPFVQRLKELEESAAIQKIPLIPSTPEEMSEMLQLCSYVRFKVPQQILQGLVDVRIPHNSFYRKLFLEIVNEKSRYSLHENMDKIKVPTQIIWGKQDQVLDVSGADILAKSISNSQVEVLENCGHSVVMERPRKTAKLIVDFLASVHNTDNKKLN
How it was run: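 Gel-based activity-based protein profiling of hydrolases, with the inhibitor at 10 µM.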

[6] = molecular target: T2, Monoglyceride lipase (Mus musculus) (UniProt O35678); experiment: In vivo receptor occupancy at MAGL receptor in mouse at 10 mg/kg, ip measured after 4 hrs; format: functional, organism-based
T2 sequence (whole entry): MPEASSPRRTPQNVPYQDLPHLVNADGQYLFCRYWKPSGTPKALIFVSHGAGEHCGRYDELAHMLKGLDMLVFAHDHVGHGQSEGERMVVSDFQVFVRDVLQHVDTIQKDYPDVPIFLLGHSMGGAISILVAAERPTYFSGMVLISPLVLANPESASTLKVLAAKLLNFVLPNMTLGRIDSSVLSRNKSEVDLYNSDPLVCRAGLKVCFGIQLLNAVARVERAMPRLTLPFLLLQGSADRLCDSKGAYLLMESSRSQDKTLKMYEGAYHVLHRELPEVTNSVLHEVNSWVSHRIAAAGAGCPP

| microsomal CLint [1] | bioavailability [2] | Cave [3] | hepatocyte CLint [4] | inhibition [5] | Activity [6] | Structure (SMILES) |
| --- | --- | --- | --- | --- | --- | --- |
| < 10 µL/min/mg | 111% | 1901 nM | 4 µL/min/10^7 cells | – | – | O=C1CO[C@H]2CCN(C(=O)N3CCC(Cc4ccc(C(F)(F)F)cc4)CC3)C[C@H]2N1 [listing 1 of 2 here] |
| – | – | – | – | inactive | 79% | O=C1CO[C@H]2CCN(C(=O)N3CCC(Cc4ccc(C(F)(F)F)cc4)CC3)C[C@H]2N1 [listing 2 of 2 here] |
